From ChEMBL document CHEMBL3997766, “Synthesis and pre-clinical studies of new amino-acid ester thiazolide prodrugs” (Eur J Med Chem, 2017)

Key:
[1] = tested on: Rattus norvegicus; assay: Drug level in Sprague-Dawley rat treated with Nitazoxanide at 6 mg/kg, iv measured at 0.7 to 2.1 hrs post dose; type: ADME, organism-based; settings: in vivo
[2] = tested on: Plasma; assay: Drug level in Sprague-Dawley rat plasma treated with RM-5061 at 10 to 75 mg/kg administered via oral gavage qd for 28 consecutive days; type: ADME, organism-based; settings: in vivo
Procedure, shortened: (§1)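 In a sub-acute study, Sprague-Dawley rats were dosed once daily for 28 consecutive days at 10, 30 or 75 mg/kg, given as a yellow suspension. There were four groups of up to 30 rats each (15M/15F) to assess systemic exposure.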

[3] = tested on: Plasma; assay: Elimination half life in Sprague-Dawley rat assessed as tizoxanide level in plasma at 10 to 75 mg/kg administered via oral gavage qd for 28 consecutive days; type: ADME, organism-based; settings: in vivo; procedure, shortened: as §1
[4] = tested on: Canis familiaris; assay: Drug level in Beagle dog plasma treated with RM-5061 up to 25 mg/kg administered orally as gelatin capsule once daily for 28 days measured on day 1 and 29; type: ADME, organism-based, Canis lupus familiaris; settings: in vivo, po, 672 h
Procedure, shortened: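 Beagle dogs received the drug orally in a single gelatin capsule at 5, 15 or 25 mg/kg once daily for 28 consecutive days in a sub-acute toxicity study assessing systemic exposure.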

[5] = tested on: Rattus norvegicus; assay: Drug level in Sprague-Dawley rat treated with RM5038 at 6.4 mg/kg, iv measured at 0.25 to 1 hrs post dose; type: ADME, organism-based; settings: in vivo
[6] = tested on: Rattus norvegicus; assay: Drug level in Sprague-Dawley rat treated with RM5064 at 6.4 mg/kg, iv measured at 0.25 to 1 hrs post dose; type: ADME, organism-based; settings: in vivo
[7] = tested on: Plasma; assay: Drug metabolism in Sprague-Dawley rat assessed as RM-4848 formation in plasma at 30 mg/kg, po measured at 0.25 to 0.5 post dose; type: ADME, organism-based; settings: in vivo
Procedure, shortened: (§2)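 Rats in groups of three received one compound as a single oral dose (30 mg/kg) or a single intravenous injection (6 mg/kg), with four compounds studied separately. Serial blood samples were drawn at 5, 10, 15 and 30 min and at 1, 2, 4, 8, 23 and 24 h post-dose. Plasma parent drug and metabolites were quantified and PK parameters were derived.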

[8] = tested on: Rattus norvegicus; assay: Elimination half life in Sprague-Dawley rat assessed as RM-4848 level in plasma at 30 mg/kg, po administered as single dose; type: ADME, organism-based; settings: in vivo; procedure, shortened: as §2
[9] = tested on: Rattus norvegicus; assay: Cmax in Sprague-Dawley rat assessed as RM-4848 level in plasma at 30 mg/kg, po administered as single dose; type: ADME, organism-based; design: dose 30 mg/kg, route oral; settings: in vivo; procedure, shortened: as §2
[10] = tested on: Rattus norvegicus; assay: AUC (0 to t) in Sprague-Dawley rat assessed as RM-4848 level in plasma at 30 mg/kg, po administered as single dose; type: ADME, organism-based; settings: in vivo; procedure, shortened: as §2
[11] = tested on: Rattus norvegicus; assay: Tmax in Sprague-Dawley rat assessed as RM-4848-glucuronide level in plasma at 30 mg/kg, po administered as single dose; type: ADME, organism-based; settings: in vivo
Procedure, shortened: (§3)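 Rats in groups of three got a single oral dose (30 mg/kg) or a single intravenous injection (6 mg/kg). Serial blood samples were taken at 5, 10, 15 and 30 min and at 1, 2, 4, 8, 23 and 24 h post-dose for plasma drug and glucuronide levels. Bioavailability came from oral versus intravenous AUC after dose correction to 30 mg/kg.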

[12] = tested on: Rattus norvegicus; assay: Cmax in Sprague-Dawley rat assessed as RM-4848-glucuronide level in plasma at 30 mg/kg, po administered as single dose; type: ADME, organism-based; design: dose 30 mg/kg, route oral; settings: in vivo; procedure, shortened: as §2
[13] = tested on: Rattus norvegicus; assay: AUC (0 to t) in Sprague-Dawley rat assessed as RM-4848-glucuronide level in plasma at 30 mg/kg, po administered as single dose; type: ADME, organism-based; settings: in vivo; procedure, shortened: as §2
[14] = tested on: Rattus norvegicus; assay: Elimination half life in Sprague-Dawley rat assessed as RM-4848-glucuronide level at 30 mg/kg, po administered as single dose; type: ADME, organism-based; settings: in vivo; procedure, shortened: as §2
[15] = tested on: Rattus norvegicus; assay: Oral bioavailability in Sprague-Dawley rat assessed as RM-4848 level in plasma at 30 mg/kg administered as single dose; type: ADME, organism-based; settings: in vivo
Procedure, shortened: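 Groups of three rats received a single oral dose (30 mg/kg) or intravenous dose (6 mg/kg), with serial blood sampling from 5 min to 24 h. Absolute bioavailability came from the AUC after oral versus intravenous dosing, with the AUC corrected for dose to 30 mg/kg.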

[16] = tested on: Plasma; assay: Drug metabolism in Sprague-Dawley rat assessed as RM-4848 formation in plasma at 6.4 mg/kg, iv measured at 1 to 4 hrs post dose; type: ADME, organism-based; settings: in vivo
[17] = tested on: Rattus norvegicus; assay: Elimination half life in Sprague-Dawley rat assessed as RM-4848 level in plasma at 6.4 mg/kg, iv; type: ADME, organism-based; settings: in vivo
[18] = tested on: Rattus norvegicus; assay: Drug metabolism in Sprague-Dawley rat assessed as RM-4848-glucuronide formation at 6.4 mg/kg, iv measured at 0.25 to 1 hrs post dose; type: ADME, organism-based; settings: in vivo
[19] = tested on: Rattus norvegicus; assay: Cmax in Sprague-Dawley rat assessed as RM-4848 level in plasma at 6 mg/kg, iv administered as single dose; type: ADME, organism-based; design: dose 6 mg/kg, route intravenous; settings: in vivo; procedure, shortened: as §2
[20] = tested on: Rattus norvegicus; assay: AUC (0 to t) in Sprague-Dawley rat assessed as RM-4848 level in plasma at 6 mg/kg, iv administered as single dose; type: ADME, organism-based; settings: in vivo; procedure, shortened: as §2
[21] = tested on: Rattus norvegicus; assay: Cmax in Sprague-Dawley rat assessed as RM-4848-glucuronide level at 6 mg/kg, iv administered as single dose; type: ADME, organism-based; design: dose 6 mg/kg, route intravenous; settings: in vivo; procedure, shortened: as §2
[22] = tested on: Rattus norvegicus; assay: AUC (0 to t) in Sprague-Dawley rat assessed as RM-4848-glucuronide level at 6 mg/kg, iv administered as single dose; type: ADME, organism-based; settings: in vivo; procedure, shortened: as §2
[23] = tested on: Rattus norvegicus; assay: Elimination half life in Sprague-Dawley rat assessed as RM-4848-glucuronide level at 6.4 mg/kg, iv; type: ADME, organism-based; settings: in vivo
[24] = tested on: Plasma; assay: Drug metabolism in Sprague-Dawley rat assessed as RM-4848-glucuronide formation in plasma at 6 mg/kg, iv administered as single dose; type: ADME, organism-based; settings: in vivo; procedure, shortened: as §2
[25] = tested on: Plasma; assay: Drug metabolism in Sprague-Dawley rat assessed as RM4848-glucuronide formation in plasma at 30 mg/kg, po measured at 0.25 to 0.5 post dose; type: ADME, organism-based; settings: in vivo; procedure, shortened: as §2
[26] = tested on: Rattus norvegicus; assay: Tmax in Sprague-Dawley rat assessed as RM-4848-glucuronide formation at 6.4 mg/kg, iv; type: ADME, organism-based; settings: in vivo; procedure, shortened: as §3
[27] = tested on: Plasma; assay: Elimination half life in Sprague-Dawley rat assessed as tizoxanide-glucuronide level in plasma at 10 to 75 mg/kg administered via oral gavage qd for 28 consecutive days; type: ADME, organism-based; settings: in vivo; procedure, shortened: as §1

Question: How did the Drug metabolism [1] turn out when `O=C(Nc1ncc([N+](=O)[O-])s1)c1ccccc1O` [TIZOXANIDE] was run?
Answer: Its Drug metabolism is “Metabolite_Detected”.

Question: And the Drug metabolism [2]?
Answer: The Drug metabolism was “Metabolite_Detected”.

Question: What about the beta t1/2 [3] of the same compound?
Answer: Its beta t1/2 is 0.7 to 3.7 h.

Question: And the Drug metabolism [4]?
Answer: The Drug metabolism was “Metabolite_Detected”.

Question: With `O=C(Nc1ncc(Cl)s1)c1ccccc1O` as the compound, how does the Drug metabolism [5] read?
Answer: The Drug metabolism was “Metabolite_Detected”.

Question: What about the Drug metabolism [6] of the same compound?
Answer: The Drug metabolism was “Metabolite_Detected”.

Question: Which results are given for `CC(=O)Oc1ccccc1C(=O)Nc1ncc(Cl)s1`?
Answer: Drug metabolism [7]: Metabolite_Detected; beta t1/2 [8]: 3 h; Cmax [9]: 101 ng/mL; AUCt [10]: 130 ng·h/mL; Tmax [11]: 0.25 to 0.5 h; Cmax [12]: 2080 ng/mL; AUCt [13]: 10040 ng·h/mL; beta t1/2 [14]: 6.14 h; F [15]: 1%; Drug metabolism [16]: Metabolite_Detected; beta t1/2 [17]: 0.67 h; Drug metabolism [18]: Metabolite_Detected; Cmax [19]: 9980 ng/mL; AUCt [20]: 3480 ng·h/mL; Cmax [21]: 17300 ng/mL; AUCt [22]: 19400 ng·h/mL; beta t1/2 [23]: 2.5 to 3.2 h; Drug metabolism [24]: Metabolite_Detected; Drug metabolism [25]: Metabolite_Detected; Tmax [26]: 0.25 to 1 h

Question: How did the Drug metabolism [2] turn out when `O=C(Nc1ncc([N+](=O)[O-])s1)c1ccccc1O[C@@H]1O[C@H](C(=O)O)[C@@H](O)[C@H](O)[C@H]1O` was run?
Answer: Its Drug metabolism is “Metabolite_Detected”.

Question: What about the beta t1/2 [27] of the same compound?
Answer: Its beta t1/2 is 1.5 to 11 h.

Question: And the Drug metabolism [4]?
Answer: The Drug metabolism was “Metabolite_Detected”.
